Data as given in ChEMBL document CHEMBL1144162, “Tetrahydropyridine-4-carboxamides as novel, potent transient receptor potential vanilloid 1 (TRPV1) antagonists” (Bioorg Med Chem, 2008).
In brackets after ≈: the same amount, converted by molar mass.

Assays:
[1] = target: T1, Transient receptor potential cation channel subfamily V member 1 (Homo sapiens, UniProt Q8NER1); test: Antagonist activity at human recombinant TRPV1 expressed in human 1321N1 cells assessed as inhibition of capsaicin-induced calcium influx by FLIPR assay; assay type: functional, cell-based
T1 sequence (Q8NER1 whole entry): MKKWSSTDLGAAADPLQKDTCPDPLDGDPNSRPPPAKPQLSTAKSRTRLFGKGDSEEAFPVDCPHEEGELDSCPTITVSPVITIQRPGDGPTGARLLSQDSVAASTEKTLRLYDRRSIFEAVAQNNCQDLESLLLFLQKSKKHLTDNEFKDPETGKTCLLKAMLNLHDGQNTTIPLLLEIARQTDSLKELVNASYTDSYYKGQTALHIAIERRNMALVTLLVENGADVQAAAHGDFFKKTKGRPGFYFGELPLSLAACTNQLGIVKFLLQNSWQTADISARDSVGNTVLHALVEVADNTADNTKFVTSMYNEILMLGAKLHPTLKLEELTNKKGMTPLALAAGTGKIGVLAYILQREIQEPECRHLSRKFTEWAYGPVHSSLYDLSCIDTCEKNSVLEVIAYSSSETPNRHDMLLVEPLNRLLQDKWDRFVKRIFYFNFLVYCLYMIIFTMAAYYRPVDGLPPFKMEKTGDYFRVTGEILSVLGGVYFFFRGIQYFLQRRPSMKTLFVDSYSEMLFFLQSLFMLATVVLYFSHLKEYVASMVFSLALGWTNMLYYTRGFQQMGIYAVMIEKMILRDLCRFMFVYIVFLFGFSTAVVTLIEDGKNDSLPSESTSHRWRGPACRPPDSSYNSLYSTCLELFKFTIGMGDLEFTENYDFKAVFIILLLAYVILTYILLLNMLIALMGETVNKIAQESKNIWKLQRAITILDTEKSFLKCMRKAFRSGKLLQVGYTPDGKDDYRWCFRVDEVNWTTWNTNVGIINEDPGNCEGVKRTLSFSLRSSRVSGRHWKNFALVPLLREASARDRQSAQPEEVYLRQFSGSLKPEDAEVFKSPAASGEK
Outline: (§1)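 Ca2+ influx in 1321N1 cells stably expressing recombinant human or rat TRPV1, grown to confluency, loaded with fluo-4 AM (2 µM in D-PBS) 1–2 h at 23 °C, washed. Compound (11-point half-log range, D-PBS) added at 10 s, capsaicin 3 min later. FLIPR fluorescence read over 240 s; peak increase minus baseline as % of 0.05 µM capsaicin control; four-parameter logistic fit for IC50; mean of ≥2 experiments in triplicate.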

[2] = Ratio of drug level in brain to plasma in po dosed Sprague-Dawley rat; assay type: ADME, organism-based
Outline: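 Male Sprague–Dawley rats (200–320 g), group-housed with free food and water, fasted 16 h before oral dosing. Compound given po in 10% ethanol, 20% polysorbate-80 and 70% PEG-400. Drug concentrations in brain and plasma were expressed as a [brain]:[plasma] ratio.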

Rattus norvegicus [3] = test: Antinociceptive activity against hyperalgesia in po dosed rat Chung neuropathic pain model; assay type: functional
Rattus norvegicus [4] = test: Analgesic activity against complete Freund's adjuvant-induced thermal hyperalgesia in po dosed Sprague-Dawley rat assessed as paw withdrawal latency; assay type: functional
Outline: (§2)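 Male Sprague–Dawley rats (200–320 g), food withdrawn 16 h before oral dosing. Right hindpaw injected with 150 µL of 50% CFA in saline. Thermal hyperalgesia measured 48 h later as radiant-heat paw withdrawal on a 30 °C glass surface after 30 min habituation. Vehicle: 10% ethanol, 20% polysorbate-80, 70% PEG-400. Single-dose testing used 30 µmol/kg po, n = 6/group, versus vehicle.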

Rattus norvegicus [5] = test: Analgesic activity against complete Freund's adjuvant-induced thermal hyperalgesia in Sprague-Dawley rat assessed as paw withdrawal latency at 30 umol/kg, po; assay type: functional; outline: as §2
[6] = Apparent permeability across human Caco-2 cell membrane; assay type: ADME, cell-based
[7] = Aqueous solubility of the compound; assay type: physicochemical; settings: buffer
Rattus norvegicus [8] = species on record: Rattus norvegicus; test: Analgesic activity against capsaicin-induced secondary mechanical allodynia in rat; assay type: functional
[9] = target: T1, Transient receptor potential cation channel subfamily V member 1; test: Antagonist activity at human recombinant TRPV1 expressed in human 1321N1 cells assessed as inhibition of pH 5.5-induced calcium influx by FLIPR assay; assay type: functional, cell-based
Outline: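 Fluo-4 FLIPR Ca2+ assay in 1321N1 cells stably expressing human TRPV1, stimulated by low pH (pH 5.5) after compound preincubation. Peak fluorescence rise minus baseline is fit by a four-parameter logistic equation to give IC50.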

Rattus norvegicus [10] = species on record: Rattus norvegicus; test: Analgesic activity against skin incision-induced acute thermal hyperalgesia in Sprague-Dawley rat; assay type: functional
Outline: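 Under halothane (2–3%) anesthesia, a left hind paw plantar incision was made aseptically in male Sprague–Dawley rats. Rats recovered 2 h before thermal hyperalgesia testing.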

Rattus norvegicus [11] = species on record: Rattus norvegicus; test: Analgesic activity against monosodium iodoacetate-induced osteoarthritis in rat; assay type: functional
Rattus norvegicus [12] = species on record: Rattus norvegicus; test: Analgesic activity against gamma carrageenan-induced thermal hyperalgesia in Sprague-Dawley rat; assay type: functional
Outline: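 Male Sprague–Dawley rats (200–320 g) received 100 µL of 1% carrageenan in saline into the right hindpaw plantar surface. Thermal hyperalgesia was tested 2 h later by radiant heat to the plantar surface in Plexiglass cubicles on a 30 °C glass floor, after 30 min habituation.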

Rattus norvegicus [13] = test: Analgesic activity against complete Freund's adjuvant-induced mechanical allodynia in po dosed Sprague-Dawley rat; assay type: functional
[14] = target: Transient receptor potential cation channel subfamily V member 1 (Rattus norvegicus, UniProt O35433); test: Antagonist activity at rat TRPV1 expressed in human 1321N1 cells assessed as inhibition of capsaicin-induced calcium influx by FLIPR assay; assay type: functional, cell-based; outline: as §1
Chain of Transient receptor potential cation channel subfamily V member 1 (Rattus norvegicus, UniProt O35433) (O35433 whole entry): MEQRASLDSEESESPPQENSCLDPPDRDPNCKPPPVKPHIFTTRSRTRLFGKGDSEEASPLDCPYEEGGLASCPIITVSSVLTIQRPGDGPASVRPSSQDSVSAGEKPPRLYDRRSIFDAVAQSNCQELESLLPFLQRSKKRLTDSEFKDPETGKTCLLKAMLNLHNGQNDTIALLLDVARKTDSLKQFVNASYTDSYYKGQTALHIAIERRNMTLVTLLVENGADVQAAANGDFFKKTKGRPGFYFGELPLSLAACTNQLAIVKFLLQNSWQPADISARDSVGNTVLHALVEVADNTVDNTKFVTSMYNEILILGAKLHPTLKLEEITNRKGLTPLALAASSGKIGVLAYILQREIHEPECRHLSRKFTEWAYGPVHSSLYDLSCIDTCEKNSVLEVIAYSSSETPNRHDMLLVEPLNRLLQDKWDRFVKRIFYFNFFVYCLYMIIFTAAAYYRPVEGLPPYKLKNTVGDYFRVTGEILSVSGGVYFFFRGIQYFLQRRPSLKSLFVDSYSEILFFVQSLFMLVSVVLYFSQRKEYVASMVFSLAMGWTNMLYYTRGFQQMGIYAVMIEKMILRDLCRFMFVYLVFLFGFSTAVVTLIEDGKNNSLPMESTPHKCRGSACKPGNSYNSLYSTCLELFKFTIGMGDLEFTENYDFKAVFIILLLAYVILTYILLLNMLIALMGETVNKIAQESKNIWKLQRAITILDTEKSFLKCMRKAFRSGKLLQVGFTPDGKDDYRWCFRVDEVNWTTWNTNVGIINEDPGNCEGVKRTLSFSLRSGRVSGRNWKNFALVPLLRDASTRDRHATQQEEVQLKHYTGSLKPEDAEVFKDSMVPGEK

[15] = Solubility in PEG-400; assay type: physicochemical
Outline: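 Solubility was measured in PEG-400 as an organic vehicle.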

[16] = Plasma concentration in po dosed Sprague-Dawley rat after 1 hr; assay type: ADME, organism-based
[17] = target: T1, Transient receptor potential cation channel subfamily V member 1; test: Antagonist activity at human recombinant TRPV1 expressed in human 1321N1 cells assessed as inhibition of N-arachidonoyl-dopamine-induced calcium influx by FLIPR assay; assay type: functional, cell-based
Outline: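 FLIPR fluo-4 Ca2+ influx in 1321N1 cells stably expressing human TRPV1, with 3 µM NADA as the stimulus. Compound is added before agonist challenge. Peak fluorescence increase over baseline is fit to a four-parameter logistic curve to give IC50.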

Rattus norvegicus [18] = species on record: Rattus norvegicus; test: Nocifensive activity against capsaicin-induced neuropathic pain in rat; assay type: functional
[19] = Oral bioavailability in Sprague-Dawley rat; assay type: ADME, organism-based; settings: in vivo
[20] = target: Voltage-gated inwardly rectifying potassium channel KCNH2 (Homo sapiens, UniProt Q12809); test: Inhibition of human ERG
Chain of Voltage-gated inwardly rectifying potassium channel KCNH2 (Q12809 whole entry): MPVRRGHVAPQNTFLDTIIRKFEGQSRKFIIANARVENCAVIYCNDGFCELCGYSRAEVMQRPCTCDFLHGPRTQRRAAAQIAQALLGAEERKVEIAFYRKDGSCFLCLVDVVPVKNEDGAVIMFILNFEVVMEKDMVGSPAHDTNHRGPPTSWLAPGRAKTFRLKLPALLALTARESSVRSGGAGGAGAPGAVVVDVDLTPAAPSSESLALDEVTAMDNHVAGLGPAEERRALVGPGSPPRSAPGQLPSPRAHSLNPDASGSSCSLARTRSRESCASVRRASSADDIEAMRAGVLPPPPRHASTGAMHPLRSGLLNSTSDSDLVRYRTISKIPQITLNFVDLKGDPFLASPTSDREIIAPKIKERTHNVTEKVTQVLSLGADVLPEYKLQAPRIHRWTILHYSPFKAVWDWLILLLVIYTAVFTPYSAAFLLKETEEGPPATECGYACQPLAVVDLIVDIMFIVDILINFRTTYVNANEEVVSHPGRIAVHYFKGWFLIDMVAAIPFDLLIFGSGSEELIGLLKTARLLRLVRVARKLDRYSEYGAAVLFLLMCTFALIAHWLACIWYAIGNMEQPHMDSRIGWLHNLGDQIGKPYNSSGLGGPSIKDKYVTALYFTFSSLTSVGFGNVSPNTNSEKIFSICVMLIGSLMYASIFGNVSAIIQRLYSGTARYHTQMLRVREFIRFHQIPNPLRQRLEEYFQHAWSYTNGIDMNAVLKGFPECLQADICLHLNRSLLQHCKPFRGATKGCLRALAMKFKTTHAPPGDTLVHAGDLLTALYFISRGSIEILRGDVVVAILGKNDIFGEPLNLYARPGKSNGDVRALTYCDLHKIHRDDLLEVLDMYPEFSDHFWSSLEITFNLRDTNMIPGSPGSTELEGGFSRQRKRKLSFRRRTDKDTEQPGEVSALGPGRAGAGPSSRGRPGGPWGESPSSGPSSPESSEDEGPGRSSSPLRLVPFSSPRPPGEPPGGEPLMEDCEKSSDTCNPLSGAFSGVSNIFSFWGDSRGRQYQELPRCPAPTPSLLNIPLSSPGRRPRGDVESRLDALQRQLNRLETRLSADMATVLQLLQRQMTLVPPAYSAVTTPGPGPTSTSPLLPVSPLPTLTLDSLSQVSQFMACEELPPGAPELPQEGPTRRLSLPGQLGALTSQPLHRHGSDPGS

[21] = Half-life in po dosed Sprague-Dawley rat; assay type: ADME, organism-based; settings: in vivo

| IC50 [1] [nM] | Compound | Efficacy (Rattus norvegicus [5]) [%] | also measured |
| --- | --- | --- | --- |
| 42 | CC(C)(C)c1ccc(NC(=O)c2ccc(-c3ccccn3)cc2)cc1 |  |  |
|  | CC(C)(C)c1ccc(NC(=O)N2CCN(c3ncccc3Cl)CC2)cc1 |  | Kp [2]: 5; ED50 (Rattus norvegicus [3]): 8 µmol/kg; ED50 (Rattus norvegicus [4]): 8 µmol/kg |
| 24 | O=C(Nc1ccc(S(=O)(=O)C(F)(F)F)cc1)C1=CCN(c2ncccc2C(F)(F)F)CC1 | 58 | Papp [6]: 28.5 ×10⁻⁶ cm/s; solubility [7]: 0.033 µg/mL (≈ 6.88e-05 mM); Kp [2]: 1.5; ED50 (Rattus norvegicus [8]): 40 µmol/kg; IC50 [9]: 14 nM; ED50 (Rattus norvegicus [10]): 20 µmol/kg; ED50 (Rattus norvegicus [3]): > 300 µmol/kg; ED50 (Rattus norvegicus [11]): 8 µmol/kg; ED50 (Rattus norvegicus [12]): 25 µmol/kg; ED50 (Rattus norvegicus [4]): 12 µmol/kg; ED50 (Rattus norvegicus [13]): 76 µmol/kg; IC50 [14]: 17 nM; solubility [15]: > 100 mg/mL; concentration at 1 h [16]: 200 ng/mL; IC50 [17]: 20.2 nM; ED50 (Rattus norvegicus [18]): 10 µmol/kg |
| 10 | CC(C)(C)c1ccc(NC(=O)C2=CCN(c3ncccc3Cl)CC2)cc1 |  |  |
| 147 | COc1cccc(NC(=O)c2ccc(-c3ccccc3)cc2)c1 |  |  |
| 78 | O=C(Nc1ccc(Cl)c(F)c1)C1=CCN(c2ncccc2Cl)CC1 |  |  |
| 33 | O=C(Nc1ccc(Cl)cc1)C1=CCN(c2ncccc2Cl)CC1 |  | bioavailability [19]: 16%; Activity [20]: Active; half-life [21]: 1.7 h |
| 265 | CC(C)(C)c1ccc(NC(=O)C2=CCN(c3ccccc3F)CC2)cc1 |  |  |
| 19 | O=C(Nc1ccc(Cl)cc1)C1=CCN(c2ncccc2C(F)(F)F)CC1 | 40 |  |
| 67 | O=C(Nc1ccc(S(=O)(=O)C(F)(F)F)cc1)C1=CCN(c2ncccc2F)CC1 | 51 | concentration at 1 h [16]: 900 ng/mL |
| 95 | O=C(Nc1ccc(S(=O)(=O)C(F)(F)F)cc1)C1=CCN(c2nccs2)CC1 | 37 | concentration at 1 h [16]: 2100 ng/mL |
| 78 | CC(C)(C)c1ccc(NC(=O)C2=CCN(c3ncccc3C#N)CC2)cc1 |  |  |
| 27 | CC(C)(C)c1ccc(NC(=O)C2=CCN(c3ccccn3)CC2)cc1 |  |  |
| 19 | CC(C)(C)c1ccc(NC(=O)C2=CCN(c3ncccc3F)CC2)cc1 |  |  |
| 14 | CC(C)(C)c1ccc(NC(=O)C2=CCN(c3nccs3)CC2)cc1 |  |  |
| 124 | O=C(Nc1ccc(Cl)c(Cl)c1)C1=CCN(c2ncccc2Cl)CC1 |  |  |
| 2750 | O=C(Nc1ccc(Cl)cc1C(F)(F)F)C1=CCN(c2ncccc2Cl)CC1 |  |  |
| 10 | CC(C)(C)c1ccc(NC(=O)C2=CCN(c3ncccn3)CC2)cc1 |  |  |
| 41 | CC(C)(C#N)c1ccc(NC(=O)C2=CCN(c3ncccc3C(F)(F)F)CC2)cc1 | 25 |  |
| 196 | CC(C)(C)c1ccc(NC(=O)C2CCN(c3ncccc3Cl)CC2)cc1 |  |  |
| 6 | CC(C)(C)c1ccc(NC(=O)C2=CCN(c3ncccc3C(F)(F)F)CC2)cc1 |  | Activity (Rattus norvegicus [5]): 28% |
| 14 | O=C(Nc1cccc2[nH]ncc12)N[C@@H]1CCc2cc(N3CCCCC3)ccc21 |  | Kp [2]: 0.008; ED50 (Rattus norvegicus [8]): 165 µmol/kg; ED50 (Rattus norvegicus [3]): > 300 µmol/kg; ED50 (Rattus norvegicus [11]): 280 µmol/kg; ED50 (Rattus norvegicus [4]): 12 µmol/kg; ED50 (Rattus norvegicus [13]): 300 µmol/kg; IC50 [14]: 30 nM; ED50 (Rattus norvegicus [18]): 10 µmol/kg |
| 44 | O=C(Nc1ccc(S(=O)(=O)C(F)(F)F)cc1)C1=CCN(c2ncccn2)CC1 | 53 | concentration at 1 h [16]: 380 ng/mL |
| 8 | O=C(Nc1ccc(C(F)(F)F)cc1)C1=CCN(c2ncccc2C(F)(F)F)CC1 | 35 |  |
| 41 | O=C(Nc1ccc(S(=O)(=O)C(F)(F)F)cc1)C1=CCN(c2ncccc2Cl)CC1 | 63 | concentration at 1 h [16]: 280 ng/mL |
| 618 | O=C(Nc1ccc(Cl)cc1F)C1=CCN(c2ncccc2Cl)CC1 |  |  |
| 42 | O=C(Nc1ccc(C(F)(F)F)nc1)C1=CCN(c2ncccc2C(F)(F)F)CC1 | 61 | bioavailability [19]: 3% |
| 35 | Cc1cccnc1N1CC=C(C(=O)Nc2ccc(S(=O)(=O)C(F)(F)F)cc2)CC1 | 53 | concentration at 1 h [16]: 960 ng/mL |
